Test results as given in PubChem BioAssay AID624259 (Broad Institute, 2012).
Where “and” joins values, the source holds several entries; their conditions need not be identical. Equal values may be shown once. Calls of active or inactive are those of the source.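 How the source made its calls: active means luminescence drop whose fitted half-maximal dose is at or below twice the top valid tested dose; inconclusive means flat fit with 30 to 70% inhibition, or poor fit; inactive means the rest, including signal rises.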

Tested on: SK-MEL-5 TRPM1-promoter luciferase reporter, 24 h
Experiment: TRPM1 promoter luciferase signal reduction, dose response, MITF inhibitor project, cell-based, SK-MEL-5, dry powder samples, set 3 (AID 624259)
Conditions: not given
Method in brief: (§1)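 Test system: SK-MEL-5 melanoma line with stable TRPM1 promoter–luciferase reporter; dosing: compound in DMSO, 100 nL pinned per well; incubation: compound exposure 24 h, 37 °C; detection: luminescence after SteadyGlo luciferase reagent addition; read-out: reporter luminescence decrease, reflecting reduced MITF-driven TRPM1 expression; benchmarks: parthenolide as positive (inhibition) control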

SMILES | AC50
COc1ccc(C(=O)NC2=C(c3ccccc3)C(=O)c3ccccc3C2=O)cc1 | 14.7 µM
O=C(NC1=C(c2ccc(OC(F)(F)F)cc2)C(=O)c2ccccc2C1=O)c1ccco1 | 31.1 µM
COc1ccc(C2=C(NC(=O)c3cccc(OC)c3)C(=O)c3ccccc3C2=O)cc1 | 17.5 µM
O=C1C(Nc2ccccc2)=C(N2CCOCC2)C(=O)c2ccccc21 | 8.43 µM
O=C(NC1=C(Cl)C(=O)c2ccccc2C1=O)c1ccccc1 | 1.1 µM
O=C(NC1=C(N2CCSCC2)C(=O)c2ccccc2C1=O)c1ccccc1 | 5.8 µM
C=CCNC1=C(N2CCOCC2)C(=O)c2ccccc2C1=O | 3.46 µM
COc1cccc(-c2cc(C(=O)NC3=C(Cl)C(=O)c4ccccc4C3=O)ccc2OC)c1 | 10.4 µM
CN1CCN(C2=C(NS(=O)(=O)c3ccc(Br)cc3)C(=O)c3ccccc3C2=O)CC1 | 2.07 µM
COc1cccc(C2=C(NC(=O)c3ccccc3)C(=O)c3ccccc3C2=O)c1 | 32 µM
COc1ccc(C(=O)NC2=C(c3ccc(OC)cc3)C(=O)c3ccccc3C2=O)cc1 | 11.9 µM
CCN1CCN(C2=C(NS(=O)(=O)c3cccs3)C(=O)c3ccccc3C2=O)CC1 | 6.16 µM
CC(=O)NC1=C(c2cccc(Cl)c2)C(=O)c2ccccc2C1=O | 7.59 µM
O=C1C(NS(=O)(=O)c2ccc(Br)cc2)=C(N2CCSCC2)C(=O)c2ccccc21 | 35.5 µM
O=C1C(NS(=O)(=O)c2cccs2)=C(N2CCOCC2)C(=O)c2ccccc21 | 14.9 µM
COc1ccc(C2=C(NC(=O)c3ccccc3Cl)C(=O)c3ccccc3C2=O)cc1 | 11.8 µM
CC(=O)NC1=C(c2ccc(Oc3ccccc3)cc2)C(=O)c2ccccc2C1=O | 28.1 µM
C=CCNC1=C(NCCN(CC)CC)C(=O)c2ccccc2C1=O | 3.05 µM
Cc1ccc(C(=O)NC2=C(c3ccccc3)C(=O)c3ccccc3C2=O)o1 | 9.24 µM
COc1ccc(C2=C(NC(=O)c3cccc(Cl)c3)C(=O)c3ccccc3C2=O)cc1 | 33.5 µM
C=CCNC1=C(N2CCN(CC)CC2)C(=O)c2ccccc2C1=O | 11.3 µM
C=CCNC1=C(NS(=O)(=O)c2ccc(Br)cc2)C(=O)c2ccccc2C1=O | 22.9 µM
CCN1CCN(C2=C(NC(=O)c3ccccc3)C(=O)c3ccccc3C2=O)CC1 | 1.27 µM
O=C(NC1=C(c2ccccc2)C(=O)c2ccccc2C1=O)c1ccco1 | 9.91 µM
C=CCNC1=C(NCCCN2CCOCC2)C(=O)c2ccccc2C1=O | 8.83 µM
CN1CCN(C2=C(NS(=O)(=O)c3cccs3)C(=O)c3ccccc3C2=O)CC1 | 2.69 µM
C=CCNC1=C(N2CCSCC2)C(=O)c2ccccc2C1=O | 3.98 µM

SMILES | AC50
C=C1C(=O)OC2C1CC/C(C)=C\CCC1(C)OC21 (stereo not given) | 7.5 µM
C=CCNC1=C(NCCCN(CC)CC)C(=O)c2ccccc2C1=O | 5.77 µM
O=C(CNc1cccc2ccccc12)N/N=C/c1ccc([N+](=O)[O-])o1 | 3.08 µM
O=C(NC1=C(c2ccc(OC(F)(F)F)cc2)C(=O)c2ccccc2C1=O)c1ccccc1F | 34.7 µM
C=CCNC1=C(Cl)C(=O)c2ccccc2C1=O | 4.57 µM and 4.74 µM
COc1ccc(C2=C(NC(C)=O)C(=O)c3ccccc3C2=O)cc1 | 6.89 µM
COc1ccc(C2=C(NC(=O)c3ccc(Cl)cc3)C(=O)c3ccccc3C2=O)cc1 | 33.6 µM
CN1CCN(C2=C(NC(=O)c3ccccc3)C(=O)c3ccccc3C2=O)CC1 | 1.13 µM
COc1ccc(S(=O)(=O)N(C(C)=O)c2ccc(OC(C)=O)c3ccccc23)cc1[N+](=O)[O-] | 11.5 µM
CC1CCN(CC(CS(=O)(=O)c2ccc([N+](=O)[O-])cc2)N2CCC(C)CC2)CC1 (stereo not given) | 14.2 µM
O=C1C(NS(=O)(=O)c2ccc(Br)cc2)=C(N2CCOCC2)C(=O)c2ccccc21 | 13.2 µM
CCN1c2ccccc2NC2N=C(OC)C(c3ccccc3)C21 (stereo not given) | 4.27 µM
O=C(NC1=C(c2ccc(OC(F)(F)F)cc2)C(=O)c2ccccc2C1=O)c1ccc(Br)cc1 | 35.1 µM
O=C(NC1=C(N2CCOCC2)C(=O)c2ccccc2C1=O)c1ccccc1 | 11.1 µM
NC1=C(c2ccccc2)C(=O)c2ccccc2C1=O | 14.5 µM
C=CCNC1=C(N2CCCCC2)C(=O)c2ccccc2C1=O | 0.722 µM
CC(=O)NC1=C(c2ccc(Cl)cc2)C(=O)c2ccccc2C1=O | 8 µM
CC(=O)NC1=C(c2ccccc2)C(=O)c2ccccc2C1=O | 8.08 µM
O=C(NC1=C(c2ccccc2)C(=O)c2ccccc2C1=O)c1ccccc1 | 10.5 µM
O=C(NC1=C(c2ccc(OC(F)(F)F)cc2)C(=O)c2ccccc2C1=O)c1ccccc1 | 31.3 µM
CC(=O)NC1=C(c2ccc3c(c2)oc2ccccc23)C(=O)c2ccccc2C1=O | 5.89 µM
C=CCNC1=C(N2CCN(C)CC2)C(=O)c2ccccc2C1=O | 7.93 µM
O=C(NC1=C(c2ccccc2)C(=O)c2ccccc2C1=O)c1ccc(Br)cc1 | 18.1 µM
Cc1nc2ccccc2n1/N=C/c1ccc([N+](=O)[O-])s1 | 3.29 µM
O=C1C(NS(=O)(=O)c2ccc(Br)cc2)=C(N2CCCCC2)C(=O)c2ccccc21 | 20.1 µM
Cc1ccc(C(=O)NC2=C(c3ccc(OC(F)(F)F)cc3)C(=O)c3ccccc3C2=O)o1 | 27.5 µM
CCN1CCN(C2=C(NS(=O)(=O)c3ccc(Br)cc3)C(=O)c3ccccc3C2=O)CC1 | 12.6 µM

Tested on: not listed separately
Experiment: as above
Conditions: SK-MEL-5 TRPM1-promoter luciferase reporter, 24 h; at 35 µM (top of the series)
Method in brief: as §1

SMILES | activity change, negative = inhibition
C=CCNC1=C(NCC=C)C(=O)c2ccccc2C1=O | -10.6% (inactive)
COc1ccc(C(=O)NC2=C(c3ccc(OC(F)(F)F)cc3)C(=O)c3ccccc3C2=O)cc1 | -7.11% (inactive)
COc1ccc(C2=C(NC(=O)c3ccc4ccccc4c3)C(=O)c3ccccc3C2=O)cc1 | 24.2% (inactive)
COc1ccc(C2=C(NC(=O)c3ccc(OC)cc3-c3cccc(OC)c3)C(=O)c3ccccc3C2=O)cc1 | 25.2% (inactive)
O=C(NC1=C(c2ccc(Oc3ccccc3)cc2)C(=O)c2ccccc2C1=O)c1ccccc1 | 17.5% (inactive)
COc1ccc(C2=C(NC(=O)c3ccccc3OC)C(=O)c3ccccc3C2=O)cc1 | 14.6% (inactive)
